# Measurements taken from ChEMBL document CHEMBL1135676, “Comparative molecular field analysis of substrates for an aryl sulfotransferase based on catalytic mechanism and protein homology modeling” (J Med Chem, 2002).
# Target: Sulfotransferase 1A1 (Rattus norvegicus, UniProt P17988)
# Assay: Ratio of kcat/Km determined for catalytic efficiency in sulfonation against AST IV
# How it was run: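 Recombinant rat hepatic AST IV, expressed in E. coli and purified. Each reaction held 1.0 μg enzyme, 0.2 mM PAPS, 8.3 mM 2-mercaptoethanol, varying substrate and 0.25 M potassium phosphate at pH 7.0. Mixtures were preincubated 2 min at 37 °C, started with enzyme, run 10 min at 37 °C and stopped with methanol. Substrate-dependent PAP formation was read by HPLC and corrected with substrate-free controls. kcat is in min⁻¹ and apparent Km in M.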
# Sequence of Sulfotransferase 1A1 (P17988 whole entry): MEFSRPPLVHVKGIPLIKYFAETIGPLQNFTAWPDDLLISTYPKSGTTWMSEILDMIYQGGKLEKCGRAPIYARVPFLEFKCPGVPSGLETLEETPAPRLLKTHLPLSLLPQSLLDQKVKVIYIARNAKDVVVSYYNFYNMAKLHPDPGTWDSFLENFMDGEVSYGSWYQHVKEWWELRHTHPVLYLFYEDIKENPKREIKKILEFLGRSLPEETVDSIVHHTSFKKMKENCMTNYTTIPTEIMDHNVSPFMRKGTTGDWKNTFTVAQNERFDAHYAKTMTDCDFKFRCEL
row,Structure (SMILES),Ratio
1,CCc1ccc(O)cc1,1390
2,OCc1cccc2ccccc12,29.4
3,CCCCC[C@H](O)c1ccccc1,10.2
4,CCCCCCCc1ccc(O)cc1,73.4
5,Oc1ccc(C23C[C@H]4C[C@@H](C2)C[C@@H](C3)C4)cc1,1600
6,CN(O)c1ccccc1,24.2
7,OCc1ccc2ccccc2c1,101
8,ONc1ccc(Cl)cc1,45.6
9,CCCCCCCc1ccc(CO)cc1,11
10,CCCCCCc1ccc(CO)cc1,109
11,O=[N+]([O-])c1ccc(O)c(Cl)c1,190
12,CCCC[C@H](O)c1ccccc1,103
13,C[C@@H](O)c1ccccc1,0.4
14,CCCCc1ccc(O)cc1,2230
15,CCCCCc1ccc(O)cc1,784
16,O=C(CBr)Nc1ccc(O)cc1,146
17,CCN(O)c1ccccc1,14.2
18,CCCCCC[C@H](O)c1ccccc1,8.8
19,CCCc1ccc(CO)cc1,151
20,CCCCCc1ccc(CO)cc1,185
21,CCCCc1ccc(CO)cc1,147
22,CN[C@H](C)[C@H](O)c1ccccc1,0.1

row,Structure (SMILES),Ratio
1,ONc1ccccc1,6.3
2,CC[C@H](O)c1ccccc1,1.4
3,C[C@H](O)c1ccccc1,4.6
4,CCCc1ccc(O)cc1,2410
5,CN[C@@H](C)C(O)c1ccccc1 (stereo partly drawn),0.1
6,CC(C)[C@H](O)c1ccccc1,0.2
7,OC1CCCc2ccccc21 (stereo not drawn),32.4
8,CCCN(O)c1ccccc1,20.8
9,CCC[C@H](O)c1ccccc1,0.8
10,OCc1ccoc1,0.4
11,Oc1ccc(-c2ccccc2)cc1,79.1
12,Cc1ccc(CO)cc1,28.7
13,CCCCCCCCCc1ccc(O)cc1 [4-NONYLPHENOL],28.3
14,CC(=O)Nc1ccc(O)cc1 [ACETAMINOPHEN],66.7
15,OCc1ccccc1 [BENZYL ALCOHOL],20.7
16,Oc1ccc2ccccc2c1 [BETANAPHTHOL],4790
17,OCc1c[nH]c2ccccc12 [INDOLE-3-CARBINOL],38.9
18,O=[N+]([O-])c1ccc(CO)cc1 [PARANITROBENZYL ALCOHOL],3.5
19,Oc1ccccc1 [PHENOL],625
20,COC(=O)[C@@H](N)Cc1ccc(O)cc1 [TYROSINE METHYL ESTER],3
21,Cc1ccc(O)cc1 [p-CRESOL],1080
